# PAFAH1B2 inh: blocks human PAF acetylhydrolase 1b catalytic subunit 2. P68402. recombinant PAFAH1B2, FP-rhodamine activity probe, fluorescence polarization. inhibition, % at 3.39 µM. 340,000 compounds, 1.2% hits. AID 492953;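 active means inhibition above the mean of all tested compounds plus 3 SD, cut at about 24% in these data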;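 further: 0% = enzyme with DMSO and 100% = wells lacking PAFAH1B2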
# pPAFAH inh: pPAFAH (human) enzyme inhibition; Q13093; inhibition, % at 3.39 µM; recombinant pPAFAH, FP-rhodamine probe fluorescence polarization; 330,000 compounds, 1.5% hits;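 active means inhibition above the mean inhibition across the screen plus 3 SD, cut at about 25% in these data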;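 further: inhibitors block binding of the rhodamine activity-based probe so polarization drops; 0% = enzyme with DMSO and 100% = wells lacking pPAFAH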
# Target sequence (Q13093 whole entry, looked up): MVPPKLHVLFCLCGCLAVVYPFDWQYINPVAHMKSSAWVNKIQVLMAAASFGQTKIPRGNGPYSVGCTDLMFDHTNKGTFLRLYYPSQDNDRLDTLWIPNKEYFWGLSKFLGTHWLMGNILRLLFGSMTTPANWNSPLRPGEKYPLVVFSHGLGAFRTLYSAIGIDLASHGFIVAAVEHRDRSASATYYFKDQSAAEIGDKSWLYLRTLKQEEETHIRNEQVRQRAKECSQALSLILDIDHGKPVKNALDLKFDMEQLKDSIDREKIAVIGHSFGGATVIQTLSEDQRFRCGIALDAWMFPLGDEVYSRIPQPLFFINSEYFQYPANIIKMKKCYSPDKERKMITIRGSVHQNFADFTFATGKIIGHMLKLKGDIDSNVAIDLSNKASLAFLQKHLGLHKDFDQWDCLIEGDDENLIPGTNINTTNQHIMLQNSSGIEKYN
# IMP-1 inh-1: inhibitors of Pseudomonas aeruginosa IMP-1 metallo-beta-lactamase. AID 1556. purified IMP-1, nitrocefin hydrolysis, epi-absorbance fluorescence. 290,000 compounds, 0.45% hits. inhibition, % at 5.6 µM;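 active means inhibition above the mean plus 3 SD of all compounds in the same screening run, cut at about 4.5% in these data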;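 further: 0% = IMP-1 with DMSO and 100% = DMSO wells lacking enzyme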
#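 system = purified recombinant IMP-1 beta-lactamase | amount = 0.2 nM IMP-1, as dispensed | medium = HEPES buffer pH 7.1 with ZnSO4 and Brij 35 | times = 25 °C, 15 min preincubation, 25 min reaction | detection = plate fluorescence quenching by hydrolysis product, ex 480/em 530 nm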
# VIM-2 inh: inhibitors of Pseudomonas aeruginosa VIM-2 metallo-beta-lactamase. purified VIM-2, nitrocefin hydrolysis, epi-absorbance fluorescence. inhibition, % at 5.6 µM. 290,000 compounds, 0.89% hits. AID 1527;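 active means inhibition above the mean of all tested compounds plus 3 SD, cutoff set per screening run, cut at about 7.5% in these data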;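 further: red hydrolysis product quenches plate fluorescence so inhibitors raise well fluorescence; 0% = enzyme with DMSO and 100% = DMSO without enzyme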
# PAFAH2 FP inh: PAFAH2 (human) inhibition | inhibition, % at 3.39 µM | recombinant PAFAH2, FP-rhodamine activity probe, fluorescence polarization | 340,000 compounds, 0.99% hits | Q99487;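 active means inhibition above the mean over all tested compounds plus 3 SD, cut at about 30% in these data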;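 further: inhibitors block probe labeling of enzyme so polarization drops; 0% = enzyme with DMSO and 100% = wells lacking PAFAH2 protein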
# PAFAH1B3 inh: PAFAH1B3 (human) inhibition | inhibition, % at 3.39 µM | recombinant PAFAH1B3, FP-rhodamine probe, fluorescence polarization | AID 492972 | 340,000 compounds, 0.28% hits | Q15102;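 active means inhibition above the screen-wide average of all tested compounds plus 3 SD, cut at about 25% in these data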;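 further: 0% = enzyme with DMSO only and 100% = wells lacking PAFAH1B3 protein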
# IMP-1 inh-2: IMP-1 inhibition, counter-screen for VIM-2 inhibitors. shares compounds with VIM-2 inh. 1,300 tested, under 10 active. purified IMP-1, nitrocefin hydrolysis, epi-absorbance fluorescence. inhibition, % at 5.6 µM; call rule not given here;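 further: 0% = enzyme with vehicle and 100% = vehicle without enzyme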
# VIM-2 FRET inh: VIM-2 FRET inhibition, artifact counter-screen; shares compounds with VIM-2 inh; 1,300 compounds, 23% hits; purified VIM-2, CCF2 FRET substrate hydrolysis; inhibition, % at 5.6 µM;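 active means inhibition above the mean of all tested compounds plus 3 SD, cut at about 19% in these data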;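 further: 0% = VIM-2 plus DMSO and 100% = no enzyme wells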
# TEM-1 counter: TEM-1 inhibition, counter-screen for VIM-2 inhibitors | shares compounds with VIM-2 inh | Purified TEM-1, nitrocefin hydrolysis, epi-absorbance fluorescence | inhibition, % at 5.6 µM | 1,300 compounds, 3% hits | AID 1866;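 active means inhibition above that campaign's mean inhibition plus 3 SD, cut at about 0.46% in these data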;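 further: 0% = TEM-1 with DMSO and 100% = TEM-1 with 100 µM potassium clavulanate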
# Target sequence (P62593 whole entry, looked up): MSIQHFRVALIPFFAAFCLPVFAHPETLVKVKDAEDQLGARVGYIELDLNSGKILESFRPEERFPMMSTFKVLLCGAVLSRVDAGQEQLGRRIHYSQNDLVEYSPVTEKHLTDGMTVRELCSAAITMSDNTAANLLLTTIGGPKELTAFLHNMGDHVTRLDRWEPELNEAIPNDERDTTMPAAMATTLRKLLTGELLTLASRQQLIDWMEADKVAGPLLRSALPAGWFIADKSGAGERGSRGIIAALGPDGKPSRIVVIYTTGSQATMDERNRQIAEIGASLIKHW
# VIM-2 confirm 2: confirmation of P. aeruginosa VIM-2 metallo-beta-lactamase inhibitors | shares compounds with VIM-2 inh | purified VIM-2, nitrocefin hydrolysis, epi-absorbance | inhibition, % at 5.6 µM | 1,300 compounds, 96% hits | AID 2187;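 active means inhibition of the VIM-2 beta-lactamase enzyme above about 11% from the earlier first-round screen, limit read from the data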;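 further: 0% = VIM-2 with DMSO and 100% = buffer wells without enzyme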
# The depositor's hits bear a star; · = no result shown. Hits are enriched below; roughly 3.6% of the tested compounds scored in any of these assays.
SMILES,PAFAH1B2 inh,pPAFAH inh,IMP-1 inh-1,VIM-2 inh,PAFAH2 FP inh,PAFAH1B3 inh,IMP-1 inh-2,VIM-2 FRET inh,TEM-1 counter,VIM-2 confirm 2
CCNC(=O)/C(C#N)=C/c1c(N2CCCCCC2)nc2ccccn2c1=O,2.1,-0.5,-1.3,1.5,2.3,3.5,·,·,·,·
CN(C)CCNC(=O)c1ccc(Sc2ccc(Br)cc2)c([N+](=O)[O-])c1,-1.6,12.5,-2.1,-4.1,-0.4,3.2,·,·,·,·
O=C1N[C@@H](c2ccccc2)COC(=O)[C@@H](Cc2ccc(F)cc2)C/C=C\C[C@@H]1CC(=O)N(CCO)Cc1ccccc1,-6.4,9.2,·,·,1.9,6.8,·,·,·,·
ClC(Cl)(Cl)c1nc2ccccc2n2nncc12,6.5,-7.8,-1.9,24.4*,-2.7,23.0,-2.5,-0.1,-5.9,37.7*
CN(CCO)c1ccc(-c2n[nH]c(=O)c3ccccc23)cc1[N+](=O)[O-],5.4,·,-3.9,16.2*,0.0,5.7,-2.8,-2.6,-6.0,26.7*
CCN(CC)CCn1nc2c3c(cccc3c1=O)-c1ccccc1-2,-0.2,4.4,-1.0,17.2*,4.6,2.2,-3.3,2.0,-6.2,28.9*
Nc1nc2c(s1)CCc1ccccc1-2,10.0,0.8,-0.4,-0.6,3.6,7.8,·,·,·,·
O=C(CSc1nnc(NC(=O)c2c(F)cccc2F)s1)NCC1CCCO1 (configuration not stated),3.9,-2.6,·,·,-2.9,-1.6,·,·,·,·
O=[N+]([O-])c1ccc(S(=O)(=O)N2CCN(Cc3ccco3)CC2)cc1,7.8,1.9,0.6,-0.6,8.2,-3.3,·,·,·,·
COc1cccc2oc3ccc(C#CC4(N)CCCCC4)cc3c(=O)c12,-6.6,-9.8,-1.3,14.7*,-6.5,11.7,-3.2,-1.6,-5.8,19.8*
COc1cccc(NC(=O)CN(C)C(C)C(=O)N2CCCC2)c1 (configuration not stated),2.8,2.7,·,·,-1.3,9.6,·,·,·,·
COc1ccc(OC)c(Nc2cc(C)nc3nc(C)nn23)c1,2.1,6.9,-3.9,14.6*,-1.7,2.7,-3.3,-1.7,-3.5,30.4*
COc1cc2ccccc2cc1C(=O)N1CCN(c2ccccc2O)CC1,0.9,0.8,·,·,-11.2,5.6,·,·,·,·
COc1ccc2c(c1OC)c(=O)n1c3ccc(OC(C)C(=O)NCCN4CCOCC4)cc3c3ccnc2c31 (configuration not stated),7.9,5.8,-0.4,17.7*,3.4,10.1,-0.8,-5.5,-8.7,25.8*
COc1ccc(NC(=O)Nc2cccc3c2O[C@H](CN(C)Cc2ccc(-c4ccccc4)cc2)[C@@H](C)CN([C@H](C)CO)C3=O)cc1,2.5,-4.8,·,·,0.2,-9.0,·,·,·,·
Cc1cc(C)c2nc(C)cc(N/N=C/c3ccc(O)cc3)c2c1,-2.4,3.2,-0.8,13.4*,0.6,10.6,-3.0,-2.8,-6.2,19.3*
CN1CCN(c2ccc(C(=O)c3ccc(F)cc3)cc2)CC1,-1.1,3.9,-1.0,24.2*,0.1,3.0,-2.3,-2.4,-6.0,39.9*
CCN(CC)CCCNc1nc(SC)nc2sc3c(c12)CCN(C)C3,·,4.1,-1.4,13.1*,·,·,-3.0,-1.6,-5.3,20.6*
Cc1cccc(NC(=O)CNC(=O)COC(=O)C2CC2C)c1C (configuration not stated),0.7,-0.3,·,·,2.9,2.8,·,·,·,·
C[n+]1cccc(/C=N/Nc2nc(Cl)c(C#N)c(Cl)c2Cl)c1,·,13.9,-3.1,41.0*,·,·,-3.3,31.6*,-5.9,57.2*
CCN1CCc2c(sc(NC(=O)c3ccc(S(=O)(=O)N4CCOCC4)cc3)c2C(=O)OC)C1,4.7,-0.1,-2.7,63.7*,-2.1,7.8,-2.0,-1.8,-4.0,77.1*
O=C(CN1CCOCC1)n1c2c(c3ccccc31)CCCC2,1.7,-2.4,-1.2,12.9*,-3.5,2.6,-3.7,6.1,-7.2,5.4
CCN(CC)CCCNC(=O)c1cc2nc3c(c(C(F)(F)F)n2n1)CCc1ccccc1-3,1.8,2.2,-2.7,13.4*,-0.1,3.5,-3.1,1.4,-3.5,15.4*
Cc1c(OC(C)C(=O)NCCCN2CCOCC2)ccc2c1oc(=O)c1ccccc12 (configuration not stated),8.5,3.7,-1.2,19.3*,10.9,-2.2,-3.1,1.7,-10.9,29.4*
COc1ccc(CCn2c(SCCN3CCCCC3)nc3ccccc3c2=O)cc1OC,9.0,-0.7,-2.5,74.9*,-0.7,11.8,-2.0,-0.1,-5.1,83.9*
SMILES,PAFAH1B2 inh,pPAFAH inh,IMP-1 inh-1,VIM-2 inh,PAFAH2 FP inh,PAFAH1B3 inh,IMP-1 inh-2,VIM-2 FRET inh,TEM-1 counter,VIM-2 confirm 2
COc1ccc(CCNC(=O)CSc2nnc(CNc3ccc(Cl)cc3)o2)cc1OC,4.7,-4.8,-2.2,-2.4,5.0,1.8,·,·,·,·
CCc1ccc2nc3nc(C)cc(C)c3c(N)c2c1,8.2,-2.7,-1.6,22.9*,4.7,10.8,-1.2,-8.4,-2.9,41.3*
Cc1cc2nc(C)n3c4ccccc4nc3n2n1,6.5,-3.0,-3.5,7.2,7.3,3.9,·,·,·,·
COc1cc([N+](=O)[O-])ccc1NC(=O)COC(=O)CCS(=O)(=O)c1ccc(C)cc1,5.8,6.3,·,·,1.0,4.5,·,·,·,·
CCc1ccccc1NC(=O)CNC(=O)CNC(=O)c1cccs1,0.0,0.2,·,·,7.7,1.1,·,·,·,·
O=C(COC(=O)c1ccc(F)cc1F)NCCNC(=O)COC(=O)c1ccc(F)cc1F,2.9,4.6,-1.0,-2.0,-1.0,0.5,·,·,·,·
Cc1ccc(-n2c(-c3nn(C)c(C)c3Cl)n[nH]c2=S)cc1,9.1,0.5,-4.2,18.9*,-7.5,-3.1,-3.6,54.0*,-7.9,36.5*
CCCc1cc(NCCCN(C)C)n2c(nc3ccccc32)c1C#N,-2.1,4.8,-2.5,20.6*,2.6,0.9,0.2,-0.5,2.0*,35.1*
COc1ccc(-c2nnc3c4ccccc4c(C)nn23)cc1S(=O)(=O)N1CCN(CCO)CC1,8.7,7.4,-5.6,27.4*,8.3,9.5,-2.6,10.9,-9.1,39.7*
O=[N+]([O-])c1cccnc1Oc1ccccc1F,0.8,-0.2,-4.0,-2.4,-1.1,-4.9,·,·,·,·
CCC(CO)Nc1ccc(-c2n[nH]c(=O)c3ccccc23)cc1[N+](=O)[O-] (configuration not stated),0.6,-1.2,-1.9,22.4*,-5.4,4.8,-4.0,-4.3,-7.8,32.1*
Cc1ccc(NS(=O)(=O)c2ccc3c(c2)oc(=O)n3C)cc1,8.7,·,2.4,0.3,-1.9,3.3,·,·,·,·
Cc1ccc(OCCOC(=O)c2sc(=S)n(C)c2C)cc1,10.5,-0.5,-2.5,-4.1,2.5,-5.9,·,·,·,·
